Measured values reported in ChEMBL document CHEMBL1221398, “Chemical constituents of the deep reef caribbean sponges Plakortis angulospiculatus and Plakortis halichondrioides and their anti-inflammatory activities” (J Nat Prod, 2010).
Active and inactive are the calls of the source. The calls are words filed in the database; no cut-off is given here.

Columns and labels:
[1] = test system: RAW264.7; assay: Cytotoxicity against mouse RAW264.7 cells up to 25 ug/mL
[2] = test system: HL-60; assay: Cytotoxicity against human HL60 cells up to 25 ug/mL
[3] = test system: HL-60; assay: Antioxidant activity against PMA-treated human HL60 cells assessed as inhibition of ROS generation
[4] = Inhibition of LPS-induced NOS activity in mouse RAW264.7 cells; type: cell-based
Summary of the method: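 Mouse RAW 264.7 macrophages were stimulated with LPS. iNOS activity was read as the decrease in nitrite production relative to untreated vehicle controls, with L-NMMA as positive control. Compounds were tested up to 25 µg/mL.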

[5] = Inhibition of NF-kappaB-mediaated transcription in human SW1353 cells by reporter gene assay; type: cell-based
Summary of the method: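 Luciferase reporter gene assay for NF-κB-mediated transcription in SW 1353 cells, with parthenolide as positive control. A luciferase construct carrying SP-1 binding sites served as a control for nonspecific transcription inhibition.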

[6] = Homo sapiens, SW1353, read-out: IC50

SMILES	IC50 ([4]; read-out: IC50) [µM]	IC50 [5, 6] [µM]	IC50 ([5]; sw1353)	IC50 [4]	Activity [1]	Activity [2]	Activity [3]
CC(=O)/C=C(/C)C(=O)/C(C)=C/C(C)=C/C(C)/C=C/c1ccccc1 (centres undefined)	–	–	–	–	Non-toxic	Non-toxic	inactive
CC(=O)C/C(C)=C/C(C)/C=C/c1ccccc1 (centres undefined)	–	–	–	–	Non-toxic	Non-toxic	inactive
CCC(O)/C(C)=C/C(C)C(O)/C(C)=C/C(C)=C/C(C)/C=C/c1ccccc1 (centres undefined)	64.1	25.6	–	–	Non-toxic	Non-toxic	inactive
C=C1C(=O)O[C@@H]2C3O[C@]3(C)CC/C=C(\C)CC[C@@H]12 (some centres undefined)	–	3.3	–	–	Non-toxic	Non-toxic	inactive
CC1=C[C@](C)(/C=C/C=C/c2ccccc2)[C@](C)(C(=O)O)[C@H]2C(C)=C[C@@H](C)[C@H]12 [22,27-DINOR-ZYGGOMPHIC ACID B]	30.4	27.9	–	–	Non-toxic	Non-toxic	inactive
CCC1=C[C@@H](C)[C@@H]2C(C)=C[C@](C)(/C=C/C=C/c3ccccc3)[C@](C)(C(=O)O)[C@@H]12 [22-NOR-ZYGGOMPHIC ACID B]	19.9	–	Not Active	–	Non-toxic	Non-toxic	inactive
CCC1=C[C@@H](C)[C@@H]2C(C)=C[C@@](/C=C/c3ccccc3)(CC)[C@](C)(C(=O)O)[C@@H]12 [24-NOR-SPICULOIC ACID B]	54.9	0.47	–	–	Non-toxic	Non-toxic	inactive
CC1=C[C@](C)(/C=C(C)/C=C/c2ccccc2)[C@](C)(C(=O)O)[C@H]2C(C)=C[C@@H](C)[C@H]12 [27-NOR-ZYGGOMPHIC ACID B]	18.6	2.28	–	–	Non-toxic	Non-toxic	inactive

Second part, led by results:

IC50 ([4]; read-out: IC50) [µM]	IC50 [5, 6] [µM]	IC50 ([5]; sw1353)	IC50 [4]	SMILES	Activity [1]	Activity [2]	Activity [3]
–	27.2	–	Not Active	CCC1=C[C@@](/C=C/c2ccccc2)(CC)[C@](C)(C(=O)O)[C@H]2C(CC)=C[C@@H](C)[C@H]12 [SPICULOIC ACID B]	Non-toxic	Non-toxic	inactive
> 101	–	–	–	CNC(=N)NCCC[C@H](N)C(=O)O [TILARGININE]	Non-toxic	Non-toxic	inactive
> 64.1	25.8	–	–	CCC1=C[C@@H](C)[C@@H]2C(C)=C[C@](C)(/C=C(C)/C=C/c3ccccc3)[C@](C)(C(=O)O)[C@@H]12 [ZYGGOMPHIC ACID B]	Non-toxic	Non-toxic	inactive
